Measurements from ChEMBL document CHEMBL1933007, “Novel brain penetrant benzofuropiperidine 5-HT₆ receptor antagonists” (Bioorg Med Chem Lett, 2012).
Activity calls are given as the source filed them. The rule behind the calls is not given here.

What was measured:
[1] = biological target: T1, 5-hydroxytryptamine receptor 6 (Homo sapiens, UniProt P50406); experiment: Antagonist activity at human recombinant 5-HT6 receptor expressed human astrocytoma cells assessed as inhibition of 5-HT-induced cAMP accumulation after 10 mins preincubation by HTRF assay
T1 sequence (P50406 whole entry): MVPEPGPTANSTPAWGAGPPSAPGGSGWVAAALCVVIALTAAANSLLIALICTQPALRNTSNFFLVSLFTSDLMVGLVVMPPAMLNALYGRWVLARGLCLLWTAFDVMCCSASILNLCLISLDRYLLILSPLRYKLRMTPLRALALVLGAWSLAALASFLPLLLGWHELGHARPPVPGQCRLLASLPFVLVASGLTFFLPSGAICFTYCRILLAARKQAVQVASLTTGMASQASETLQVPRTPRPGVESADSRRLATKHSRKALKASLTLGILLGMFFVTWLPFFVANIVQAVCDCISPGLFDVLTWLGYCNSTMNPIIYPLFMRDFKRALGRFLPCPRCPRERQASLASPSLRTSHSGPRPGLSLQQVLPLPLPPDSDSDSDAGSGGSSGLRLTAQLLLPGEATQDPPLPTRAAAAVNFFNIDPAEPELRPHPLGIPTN

[2] = Half life in dog liver microsomes; format: ADME, Canis lupus familiaris, Microsome
[3] = Half life in rat liver microsomes; format: ADME, Microsome
[4] = biological target: 5-hydroxytryptamine receptor 6 (Rattus norvegicus, UniProt P31388); experiment: Displacement of [3H]LSD from full length rat 5HT6 receptor
Chain of 5-hydroxytryptamine receptor 6 (Rattus norvegicus, UniProt P31388) (P31388 whole entry): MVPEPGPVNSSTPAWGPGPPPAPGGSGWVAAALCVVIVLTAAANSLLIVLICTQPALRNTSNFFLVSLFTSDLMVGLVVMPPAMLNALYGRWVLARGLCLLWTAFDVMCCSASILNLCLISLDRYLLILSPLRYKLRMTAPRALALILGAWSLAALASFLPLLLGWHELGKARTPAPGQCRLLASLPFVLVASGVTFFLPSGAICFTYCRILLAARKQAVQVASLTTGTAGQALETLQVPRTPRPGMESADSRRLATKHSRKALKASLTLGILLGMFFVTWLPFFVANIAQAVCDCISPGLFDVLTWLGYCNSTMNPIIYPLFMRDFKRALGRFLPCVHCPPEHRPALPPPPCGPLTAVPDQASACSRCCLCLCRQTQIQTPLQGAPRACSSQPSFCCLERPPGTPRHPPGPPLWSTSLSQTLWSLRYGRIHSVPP
Outline: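 Radioligand binding with [³H]LSD on membranes from cells expressing full-length rat 5-HT6R.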

[5] = biological target: T1, 5-hydroxytryptamine receptor 6; experiment: Displacement of [3H]LSD from full length human 5HT6 receptor
Outline: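 Radioligand binding with [³H]LSD on membranes from cells expressing full-length human 5-HT6R.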

[6] = biological target: Voltage-gated inwardly rectifying potassium channel KCNH2 (Homo sapiens, UniProt Q12809); experiment: Inhibition of human ERG by patch express assay
Chain of Voltage-gated inwardly rectifying potassium channel KCNH2 (Q12809 whole entry): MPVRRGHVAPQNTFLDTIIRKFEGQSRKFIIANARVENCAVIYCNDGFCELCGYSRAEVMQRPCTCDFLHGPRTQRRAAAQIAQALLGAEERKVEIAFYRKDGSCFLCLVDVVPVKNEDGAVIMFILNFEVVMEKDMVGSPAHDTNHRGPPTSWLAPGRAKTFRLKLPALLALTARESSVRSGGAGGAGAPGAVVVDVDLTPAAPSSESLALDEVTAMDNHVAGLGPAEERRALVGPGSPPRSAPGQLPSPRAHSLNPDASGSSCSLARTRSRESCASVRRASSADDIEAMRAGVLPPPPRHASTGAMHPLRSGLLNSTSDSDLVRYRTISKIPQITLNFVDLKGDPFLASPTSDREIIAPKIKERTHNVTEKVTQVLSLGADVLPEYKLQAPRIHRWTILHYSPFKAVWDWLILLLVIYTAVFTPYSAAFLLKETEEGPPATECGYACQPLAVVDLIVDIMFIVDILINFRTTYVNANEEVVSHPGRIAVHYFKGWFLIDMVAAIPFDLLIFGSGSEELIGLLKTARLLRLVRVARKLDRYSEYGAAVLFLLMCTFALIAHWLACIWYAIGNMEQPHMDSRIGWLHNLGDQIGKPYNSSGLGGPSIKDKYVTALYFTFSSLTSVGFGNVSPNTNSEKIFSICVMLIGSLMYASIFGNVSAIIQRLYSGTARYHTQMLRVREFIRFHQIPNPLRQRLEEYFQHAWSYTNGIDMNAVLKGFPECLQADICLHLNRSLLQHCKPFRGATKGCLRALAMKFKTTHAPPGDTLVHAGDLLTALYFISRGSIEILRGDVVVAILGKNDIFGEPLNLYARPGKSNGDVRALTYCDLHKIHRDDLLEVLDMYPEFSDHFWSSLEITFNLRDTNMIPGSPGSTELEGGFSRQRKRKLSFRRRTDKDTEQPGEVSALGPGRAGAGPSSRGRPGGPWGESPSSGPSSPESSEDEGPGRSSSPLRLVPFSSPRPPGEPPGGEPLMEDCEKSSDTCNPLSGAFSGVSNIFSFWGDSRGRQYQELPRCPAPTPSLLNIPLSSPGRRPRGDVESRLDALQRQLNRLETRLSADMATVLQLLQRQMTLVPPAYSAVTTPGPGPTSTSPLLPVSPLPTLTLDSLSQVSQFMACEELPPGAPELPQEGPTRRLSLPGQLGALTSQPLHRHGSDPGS

[7] = Dissociation constant, pKa of the compound; format: physicochemical
Outline: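 pKa is a calculated value, not a measured one.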

[8] = Half life in human liver microsomes; format: ADME, Microsome
[9] = Plasma clearance in rat at 1 mg/kg, iv; format: ADME, organism-based; parameters: dose 1 mg/kg, route intravenous
[10] = Cmax in rat at 5 mg/kg, po; format: ADME, organism-based; parameters: dose 5 mg/kg, route oral; details: in vivo
Brain = experiment: Drug uptake in rat brain at 5 mg/kg, ip after 1 hr; format: ADME, organism-based; parameters: dose 5 mg/kg, route intraperitoneal; details: in vivo
Outline: (§1)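 Rats dosed intraperitoneally at 5 mg/kg. Brain concentration measured at 1 h and expressed as a brain-to-plasma ratio.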

Rattus norvegicus [11] = experiment: AUC in rat at 5 mg/kg, po after 6 hrs; format: ADME, organism-based, Plasma; parameters: time < 6 hr, dose 5 mg/kg, route oral; details: in vivo
[12] = Ratio of drug level in brain to plasma in rat at 5 mg/kg, ip; format: ADME, organism-based; parameters: dose 5 mg/kg, route intraperitoneal; details: read-out: BPR
Outline: as §1

[13] = Half life in rat at 1 mg/kg, iv; format: ADME, organism-based; parameters: dose 1 mg/kg, route intravenous; details: in vivo
[14] = Oral bioavailability in rat at 5 mg/kg; format: ADME, organism-based; details: in vivo
[15] = Volume of distribution in rat at 1 mg/kg, iv; format: ADME, organism-based; parameters: dose 1 mg/kg, route intravenous; details: in vivo
[16] = biological target: T2, Alpha-2A adrenergic receptor (Homo sapiens) (UniProt P08913); details: 10 uM
T2 sequence (whole entry): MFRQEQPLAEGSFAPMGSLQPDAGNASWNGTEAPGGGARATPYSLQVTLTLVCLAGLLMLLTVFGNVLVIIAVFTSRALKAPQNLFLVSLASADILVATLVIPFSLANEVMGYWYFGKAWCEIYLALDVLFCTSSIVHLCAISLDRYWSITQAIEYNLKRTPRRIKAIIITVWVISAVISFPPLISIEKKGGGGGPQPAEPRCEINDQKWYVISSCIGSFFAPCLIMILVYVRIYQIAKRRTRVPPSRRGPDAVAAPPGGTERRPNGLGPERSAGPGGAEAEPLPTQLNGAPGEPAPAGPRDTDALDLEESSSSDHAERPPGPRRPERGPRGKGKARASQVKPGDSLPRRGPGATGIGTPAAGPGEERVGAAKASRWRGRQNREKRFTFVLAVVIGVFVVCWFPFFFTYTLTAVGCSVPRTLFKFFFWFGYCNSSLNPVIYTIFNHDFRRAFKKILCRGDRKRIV

[17] = biological target: 5-hydroxytryptamine receptor 2B (Homo sapiens, UniProt P41595); details: 10 uM
Chain of 5-hydroxytryptamine receptor 2B (P41595 whole entry): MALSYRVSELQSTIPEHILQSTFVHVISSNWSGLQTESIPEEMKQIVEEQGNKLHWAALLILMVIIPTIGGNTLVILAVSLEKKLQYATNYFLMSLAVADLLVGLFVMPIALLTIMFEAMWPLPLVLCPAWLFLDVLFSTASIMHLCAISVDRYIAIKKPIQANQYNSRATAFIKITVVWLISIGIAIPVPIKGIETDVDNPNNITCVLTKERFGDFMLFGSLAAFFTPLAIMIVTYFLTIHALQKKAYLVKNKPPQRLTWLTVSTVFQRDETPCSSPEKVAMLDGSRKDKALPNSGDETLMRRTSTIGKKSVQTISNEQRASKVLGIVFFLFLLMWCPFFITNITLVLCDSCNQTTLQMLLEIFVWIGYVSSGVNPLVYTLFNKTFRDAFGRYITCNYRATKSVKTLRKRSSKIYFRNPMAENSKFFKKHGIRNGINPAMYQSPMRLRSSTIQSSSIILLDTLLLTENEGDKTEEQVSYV

Rattus norvegicus [18] = experiment: Increase of short-term memory in rat social recognition model at 0.1 to 3 mg/kg, ip; format: functional, organism-based
[19] = biological target: 5-hydroxytryptamine receptor 2A (Homo sapiens) (UniProt P28223); details: 10 uM
Chain of 5-hydroxytryptamine receptor 2A (Homo sapiens) (P28223 whole entry): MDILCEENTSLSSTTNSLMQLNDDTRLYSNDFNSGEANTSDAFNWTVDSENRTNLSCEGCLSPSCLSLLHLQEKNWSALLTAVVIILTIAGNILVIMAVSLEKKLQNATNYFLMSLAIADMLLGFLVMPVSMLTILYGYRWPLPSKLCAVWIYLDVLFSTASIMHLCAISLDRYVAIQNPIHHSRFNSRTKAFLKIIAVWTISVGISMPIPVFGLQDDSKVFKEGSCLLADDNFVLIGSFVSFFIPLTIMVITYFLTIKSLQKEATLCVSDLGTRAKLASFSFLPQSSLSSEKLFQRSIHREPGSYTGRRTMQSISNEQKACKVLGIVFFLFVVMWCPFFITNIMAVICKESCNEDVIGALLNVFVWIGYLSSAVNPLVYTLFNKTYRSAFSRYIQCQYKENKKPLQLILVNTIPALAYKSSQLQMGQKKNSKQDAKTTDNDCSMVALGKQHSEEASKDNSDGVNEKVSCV

[20] = biological target: D(3) dopamine receptor (Homo sapiens) (UniProt P35462); details: 10 uM
Chain of D(3) dopamine receptor (Homo sapiens) (P35462 whole entry): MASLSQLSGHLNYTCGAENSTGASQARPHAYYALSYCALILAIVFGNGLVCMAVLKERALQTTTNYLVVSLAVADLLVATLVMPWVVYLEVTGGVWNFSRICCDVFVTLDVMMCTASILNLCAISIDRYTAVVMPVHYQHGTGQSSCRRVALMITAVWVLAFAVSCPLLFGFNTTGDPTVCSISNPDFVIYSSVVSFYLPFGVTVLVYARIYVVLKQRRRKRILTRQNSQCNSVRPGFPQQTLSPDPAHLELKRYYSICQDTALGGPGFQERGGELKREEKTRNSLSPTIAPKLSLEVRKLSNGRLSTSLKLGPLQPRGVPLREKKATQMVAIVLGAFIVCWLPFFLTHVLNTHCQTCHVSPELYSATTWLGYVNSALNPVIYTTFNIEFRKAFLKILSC

[21] = biological target: D(2) dopamine receptor (Homo sapiens) (UniProt P14416); details: 1 uM
Chain of D(2) dopamine receptor (Homo sapiens) (P14416 whole entry): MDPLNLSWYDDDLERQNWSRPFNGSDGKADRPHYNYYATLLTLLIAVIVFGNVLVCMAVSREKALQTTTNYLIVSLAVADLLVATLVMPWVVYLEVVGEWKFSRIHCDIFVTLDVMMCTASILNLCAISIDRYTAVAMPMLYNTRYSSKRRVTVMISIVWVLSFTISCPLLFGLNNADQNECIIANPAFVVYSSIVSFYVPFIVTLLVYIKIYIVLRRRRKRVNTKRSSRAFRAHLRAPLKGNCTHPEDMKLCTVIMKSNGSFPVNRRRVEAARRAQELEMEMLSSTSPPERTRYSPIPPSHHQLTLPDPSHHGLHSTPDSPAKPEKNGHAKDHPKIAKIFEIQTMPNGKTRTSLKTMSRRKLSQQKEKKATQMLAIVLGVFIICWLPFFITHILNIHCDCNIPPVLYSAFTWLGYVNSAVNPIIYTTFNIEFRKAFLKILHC

[22] = biological target: T3, Alpha-2B adrenergic receptor (Homo sapiens) (UniProt P18089); details: 10 uM
T3 sequence (whole entry): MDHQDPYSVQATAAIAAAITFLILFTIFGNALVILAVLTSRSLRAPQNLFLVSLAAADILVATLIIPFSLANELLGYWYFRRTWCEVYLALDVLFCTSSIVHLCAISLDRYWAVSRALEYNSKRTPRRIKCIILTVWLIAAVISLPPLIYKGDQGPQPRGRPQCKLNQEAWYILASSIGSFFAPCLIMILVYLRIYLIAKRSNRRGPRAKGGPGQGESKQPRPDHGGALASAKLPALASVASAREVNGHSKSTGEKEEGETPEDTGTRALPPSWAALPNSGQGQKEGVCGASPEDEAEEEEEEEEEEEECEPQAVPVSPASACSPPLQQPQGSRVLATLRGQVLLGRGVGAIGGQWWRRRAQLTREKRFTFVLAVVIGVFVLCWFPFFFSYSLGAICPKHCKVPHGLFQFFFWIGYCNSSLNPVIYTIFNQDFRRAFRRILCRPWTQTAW

O=S(=O)(c1cccc(F)c1)c1ccc2c3c(oc2c1)CNCC3
IC50 [1]: 0.0036 µM
half-life [2]: 10.3 min
half-life [3]: < 5 min
Ki [4]: 0.0069 µM
Ki [5]: 0.0016 µM

O=S(=O)(c1ccc(F)cc1)c1ccc2c3c(oc2c1)CNCC3
Ki [5]: 0.022 µM

COc1cccc(S(=O)(=O)c2ccc3c4c(oc3c2)C(C)(C)NCC4)c1
IC50 [1]: 0.0686 µM
Ki [5]: 0.0175 µM

O=S(=O)(c1cccc(F)c1)c1ccc2c3c(oc2c1)C1(CCCOC1)NCC3 (stereo in doubt; 3)
IC50 [6]: 9.6 µM
pKa [7]: 7.5

CC1(C(F)(F)F)NCCc2c1oc1cc(S(=O)(=O)c3cccc(F)c3)ccc21 (configuration not stated)
pKa [7]: 5.7
Ki [5]: 0.139 µM

O=S(=O)(c1ccccc1)c1ccc2oc3c(c2c1)CCNC3
Ki [4]: 0.156 µM
Ki [5]: 0.046 µM

O=S(=O)(c1cccc(F)c1)c1ccc2c3c(oc2c1)C1(CCOCC1)NCC3
IC50 [1]: 0.0068 µM
half-life [8]: 19 min
half-life [2]: > 40 min
IC50 [6]: > 30 µM
half-life [3]: 25 min
clearance [9]: 17 mL/min/kg
Cmax [10]: 84 ng/mL
Drug uptake (Brain): 979 nmol/g
AUC (Rattus norvegicus [11]): 368 ng·h/mL
Kp [12]: 3.3
half-life [13]: 54 min
Ki [4]: 0.014 µM
bioavailability [14]: 6%
Vd [15]: 1.4 L/kg
pKa [7]: 7.4
Ki [5]: 0.0021 µM

O=S(=O)(c1cccc(F)c1)c1ccc2c3c(oc2c1)C1(CCCOC1)NCC3 (stereo in doubt; 2)
inhibition [16]: > 50%
inhibition [17]: > 50%
Activity (Rattus norvegicus [18]): Active
inhibition [19]: > 50%
inhibition [20]: > 50%
inhibition [21]: > 50%
inhibition [22]: > 50%
